Experimental data published in ChEMBL document CHEMBL4196050, “Design, synthesis, and biological evaluation of compounds with a new scaffold as anti-neuroinflammatory agents for the treatment of Alzheimer's disease” (Eur J Med Chem, 2018).
pIC50: −log10 of the molar value. The source made the active and inactive calls. The calls are words filed in the database; no cut-off is given here.

How the values were obtained:
[1] = tested on: BV-2; experiment: Antineuroinflammatory activity in mouse BV2 cells assessed as inhibition of LPS-induced IL-1beta production after 24 hrs by ELISA; assay type: functional, cell-based; details: BV-2, 24 h
Outline: (§1)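 BV2 cells plated at 4 × 10⁵ cells/mL, grown 48 h, medium replaced with DMEM. Compound added first, then LPS; incubated 24 h at 37 °C. TNF-α or IL-1β in culture medium measured by ELISA. % inhibition = (F_L − F_C)/(F_L − F₀) × 100 against LPS-only and unstimulated cells. IC50 by nonlinear regression of ≥3 independent experiments, mean SEM.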

[2] = tested on: BV-2; experiment: Antineuroinflammatory activity in mouse BV2 cells assessed as inhibition of LPS-induced NO production pretreated for 30 mins followed by LPS stimulation and measured after 24 hrs by Griess assay; assay type: functional, cell-based
Outline: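 BV2 microglia plated at 4 × 10⁵ cells/mL and grown 48 h, then medium replaced. Compounds at various concentrations given 30 min before LPS; incubated 24 h at 37 °C. Equal volume of Griess reagent added to medium, 10 min at room temperature, absorbance read at 540 nm. % inhibition = (F_L − F_C)/(F_L − F₀) × 100. IC50 by nonlinear regression, ≥3 independent experiments, mean SEM.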

[3] = Permeability of the compound after 10 hrs by PAMPA; assay type: ADME; details: read-out: permeability
Outline: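 PAMPA-BBB: filter coated with porcine brain lipid in dodecane (20 mg/mL); acceptor PBS/EtOH (7:3). DMSO stocks (5 mg/mL) diluted 50-fold in PBS/EtOH into donor wells. Sandwich left 10 h at 25 °C; acceptor concentration read by UV plate reader. Pe from volumes, filter area, time and acceptor/equilibrium absorbance. Means SD of ≥3 experiments; Pe > 4.7 × 10⁻⁶ cm/s taken as BBB-permeable.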

[4] = tested on: BV-2; experiment: Antineuroinflammatory activity in mouse BV2 cells assessed as inhibition of LPS-induced TNFalpha production after 24 hrs by ELISA; assay type: functional, cell-based; details: BV-2, 24 h; outline: as §1
[5] = Anti-inflammatory activity in LPS-induced mouse N9 cells assessed as reduction in IL-1beta production pretreated for 18 hrs followed LPS stimulation and measured after 48 hrs by ELISA; assay type: functional, cell-based
[6] = tested on: BV-2; experiment: Antineuroinflammatory activity in mouse BV2 cells assessed as inhibition of LPS-induced iNOS production pretreated for 30 mins followed by LPS stimulation for 16 hrs by Western blot analysis; assay type: functional, cell-based
[7] = molecular target: T1, NF-kappa-B inhibitor alpha (Mus musculus) (UniProt Q9Z1E3); experiment: Inhibition of LPS-induced IkappaBalpha phosphorylation in mouse BV2 cells up to 10 uM preincubated for 30 mins followed by LPS-stimulation for 16 hrs by Western blot analysis; assay type: cell-based
T1 sequence (whole entry): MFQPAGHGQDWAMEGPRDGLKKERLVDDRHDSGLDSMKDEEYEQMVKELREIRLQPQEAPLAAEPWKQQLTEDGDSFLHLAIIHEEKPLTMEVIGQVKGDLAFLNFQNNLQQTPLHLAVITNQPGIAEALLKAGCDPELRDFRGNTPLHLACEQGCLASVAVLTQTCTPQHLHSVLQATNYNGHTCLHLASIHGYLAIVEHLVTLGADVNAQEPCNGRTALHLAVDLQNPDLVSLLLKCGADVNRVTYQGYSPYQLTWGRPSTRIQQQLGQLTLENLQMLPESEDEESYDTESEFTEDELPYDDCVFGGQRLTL
Outline: (§2)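 BV2 cells in 6-well plates, with or without compound 30 min, then with or without LPS for 16 h. Lysed in RIPA with protease and phosphatase inhibitors; cytoplasmic and nuclear fractions separated; protein by BCA. Run on 10% SDS-PAGE, PVDF, milk/TBST block 2 h, primary antibody 4 °C overnight, secondary 2 h at room temperature, chemiluminescence. Phospho-ERK1/2 (Thr202/Tyr204), p38 (Thr180/Tyr182), JNK (Thr183/Tyr185), IκBα (Ser32); GAPDH and Lamin B references. Three independent experiments.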

[8] = molecular target: MAP kinase p38 (Mus musculus) (UniProt P47811+O08911+Q9WUI1+Q9Z1B7); experiment: Inhibition of LPS-induced p38 phosphorylation in mouse BV2 cells up to 10 uM preincubated for 30 mins followed by LPS-stimulation for 16 hrs by Western blot analysis; assay type: cell-based; outline: as §2
[9] = molecular target: Transcription factor p65 (Mus musculus) (UniProt Q04207); experiment: Inhibition of LPS-induced p65 translocation from cytoplasm to nucleus in mouse BV2 cells up to 10 uM preincubated for 30 mins followed by LPS-stimulation for 16 hrs by Western blot analysis; assay type: cell-based; outline: as §2
Chain of Transcription factor p65 (Mus musculus) (Q04207 whole entry): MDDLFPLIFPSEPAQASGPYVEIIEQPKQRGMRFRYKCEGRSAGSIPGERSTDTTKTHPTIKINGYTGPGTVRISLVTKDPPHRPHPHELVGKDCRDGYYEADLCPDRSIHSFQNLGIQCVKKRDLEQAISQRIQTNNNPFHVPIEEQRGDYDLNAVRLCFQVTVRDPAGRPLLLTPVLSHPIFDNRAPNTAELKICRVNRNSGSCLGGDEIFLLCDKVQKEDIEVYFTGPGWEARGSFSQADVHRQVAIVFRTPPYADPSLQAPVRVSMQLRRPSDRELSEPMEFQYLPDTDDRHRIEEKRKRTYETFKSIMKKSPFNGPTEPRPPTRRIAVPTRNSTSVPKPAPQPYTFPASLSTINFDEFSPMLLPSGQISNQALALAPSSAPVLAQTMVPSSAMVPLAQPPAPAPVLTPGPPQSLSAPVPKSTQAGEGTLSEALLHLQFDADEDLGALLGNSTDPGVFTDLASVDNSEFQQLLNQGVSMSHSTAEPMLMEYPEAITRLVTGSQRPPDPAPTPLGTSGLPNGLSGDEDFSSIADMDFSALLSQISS

[10] = molecular target: Mitogen-activated protein kinase 1 and 3 (ERK2 and ERK1) (Mus musculus) (UniProt P63085+Q63844); experiment: Inhibition of LPS-induced ERK1/2 phosphorylation in mouse BV2 cells up to 10 uM preincubated for 30 mins followed by LPS-stimulation for 16 hrs by Western blot analysis; assay type: cell-based; outline: as §2
Chain of Mitogen-activated protein kinase 1 and 3 (ERK2 and ERK1) (Mus musculus) (P63085 whole entry, looked up): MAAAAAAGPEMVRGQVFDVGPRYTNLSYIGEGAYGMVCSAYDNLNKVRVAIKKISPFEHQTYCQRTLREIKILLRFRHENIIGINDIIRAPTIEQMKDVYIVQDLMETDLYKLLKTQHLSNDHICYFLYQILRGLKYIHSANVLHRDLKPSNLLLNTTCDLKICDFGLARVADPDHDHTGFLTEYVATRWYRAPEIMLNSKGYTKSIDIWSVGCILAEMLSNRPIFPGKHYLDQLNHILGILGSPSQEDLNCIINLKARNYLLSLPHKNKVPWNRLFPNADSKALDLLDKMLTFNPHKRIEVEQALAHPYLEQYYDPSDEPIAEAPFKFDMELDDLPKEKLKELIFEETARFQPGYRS
Chain of Mitogen-activated protein kinase 1 and 3 (ERK2 and ERK1) (Mus musculus) (Q63844 whole entry, looked up): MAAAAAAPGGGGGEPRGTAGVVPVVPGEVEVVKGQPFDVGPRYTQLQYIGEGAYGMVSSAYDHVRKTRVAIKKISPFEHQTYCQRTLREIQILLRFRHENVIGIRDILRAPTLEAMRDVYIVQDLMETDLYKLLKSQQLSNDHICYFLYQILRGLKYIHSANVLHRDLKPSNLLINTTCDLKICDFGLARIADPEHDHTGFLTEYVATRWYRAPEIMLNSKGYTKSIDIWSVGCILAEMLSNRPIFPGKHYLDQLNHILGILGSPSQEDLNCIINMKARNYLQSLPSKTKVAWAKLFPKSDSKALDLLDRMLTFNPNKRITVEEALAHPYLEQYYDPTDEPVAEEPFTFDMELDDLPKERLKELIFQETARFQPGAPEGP

[11] = organism: Mus musculus; experiment: Inhibition of LPS-induced JNK phosphorylation in mouse BV2 cells up to 10 uM preincubated for 30 mins followed by LPS-stimulation for 16 hrs by Western blot analysis; assay type: cell-based; outline: as §2

SMILES	pIC50 [1]	pIC50 [2]	Papp at 10 h [3] [×10⁻⁶ cm/s]	pIC50 [4]	pIC50 [5]	inhibition [7]	inhibition [8]	inhibition [9]	inhibition [10]	inhibition [6]	inhibition [11]
COc1ccccc1/C=C(/C(=O)N1CCN(c2ncccn2)CC1)c1ccccc1	4.50	5.10	12.3	4.67							
Cc1cc(-c2ccccc2)nnc1C(=O)N1CCN(c2ncccn2)CC1					8.47						
COc1ccc(/C=C(/C(=O)N2CCN(c3ncccn3)CC2)c2cccc(C(F)(F)F)c2)cc1	4.82	4.65	14.7	4.58							
O=C(/C(=C/c1ccccc1)c1ccccc1)N1CCN(c2ncccn2)CC1	< 4.30	4.75	14.3	4.45							
O=C(/C(=C/c1ccc(F)cc1)c1ccc(F)cc1)N1CCN(c2ncccn2)CC1	4.59	< 4.30	14.3	4.43							
O=C(/C(=C/c1ccc(Cl)cc1)c1ccccc1)N1CCN(c2ncccn2)CC1	< 4.30	< 4.30	7.4	< 4.30							
COc1ccccc1/C=C(/C(=O)N1CCN(c2ncccn2)CC1)c1cccc(C(F)(F)F)c1	4.39	4.50	9.7	4.46							
O=C(/C(=C/c1cccc(Cl)c1)c1cccc(C(F)(F)F)c1)N1CCN(c2ncccn2)CC1	4.82	4.43	10.7	4.57							
COc1ccccc1/C=C(/C(=O)N1CCN(c2ncccn2)CC1)c1ccc(F)cc1	4.74	5.00	13.8	4.63							
COc1ccc(O)c(/C=C(/C(=O)N2CCN(c3ncccn3)CC2)c2ccc(F)cc2)c1	< 4.30	4.33	6.4	< 4.30							
COc1ccc(/C=C(/C(=O)N2CCN(c3ncccn3)CC2)c2ccc(F)cc2)cc1	4.37	4.64	10.5	4.38							
O=C(/C(=C/c1ccc(Cl)cc1)c1ccc(F)cc1)N1CCN(c2ncccn2)CC1	4.44	4.60	7.8	4.75							
COc1ccc(O)c(/C=C(/C(=O)N2CCN(c3ncccn3)CC2)c2cccc(C(F)(F)F)c2)c1	< 4.30	4.37	12.7	< 4.30							
O=C(/C(=C/c1ccc(Cl)cc1)c1cccc(C(F)(F)F)c1)N1CCN(c2ncccn2)CC1	4.66	4.57	5.1	4.37							
O=C(/C(=C/c1ccccc1)c1cccc(C(F)(F)F)c1)N1CCN(c2ncccn2)CC1	4.60	4.40	7.2	< 4.30							
O=C(/C(=C/c1ccccc1Cl)c1cccc(C(F)(F)F)c1)N1CCN(c2ncccn2)CC1	4.74	4.70	15.1	4.60							
O=C(/C(=C/c1ccc(F)cc1)c1cccc(C(F)(F)F)c1)N1CCN(c2ncccn2)CC1	4.51	4.81	12.3	4.70							

Further lines, with some results ahead:

pIC50 [1]	pIC50 [2]	Papp at 10 h [3] [×10⁻⁶ cm/s]	pIC50 [4]	pIC50 [5]	inhibition [7]	inhibition [8]	inhibition [9]	inhibition [10]	SMILES	inhibition [6]	inhibition [11]
5.38	5.19	9.3	5.16						O=C(/C(=C/c1ccc(C(F)(F)F)cc1)c1cccc(C(F)(F)F)c1)N1CCN(c2ncccn2)CC1		
5.62	5.10	14.9	5.23						O=C(/C(=C/C=C/c1ccccc1)c1ccc(F)cc1)N1CCN(c2ncccn2)CC1		
5.47	5.02	10.3	4.77						COc1ccc(/C=C(/C(=O)N2CCN(c3ncccn3)CC2)c2ccccc2)cc1		
6.30	6.00	12.6	5.59		inactive	Active	inactive	Active	O=C(/C(=C/C=C/c1ccccc1)c1cccc(C(F)(F)F)c1)N1CCN(c2ncccn2)CC1	Dose-dependent effect	Active
5.05	5.52	7.6	5.18						O=C(/C(=C/c1ccc(C(F)(F)F)cc1)c1ccc(F)cc1)N1CCN(c2ncccn2)CC1		
4.94	4.32	14.1	4.44						COc1ccc(O)c(/C=C(/C(=O)N2CCN(c3ncccn3)CC2)c2ccccc2)c1		
5.28	5.14	11.3	4.96						O=C(/C(=C/c1ccccc1Cl)c1ccc(F)cc1)N1CCN(c2ncccn2)CC1		
5.06	4.95	1.1	5.02						Oc1ccc(/C=C/c2cc(O)cc(O)c2)cc1 [RESVERATROL]		
4.99	5.09	11.2	4.82						O=C(/C(=C/c1ccccc1)c1ccc(F)cc1)N1CCN(c2ncccn2)CC1		
5.03	5.00	9.4	4.75						O=C(/C(=C/c1ccccc1Cl)c1ccccc1)N1CCN(c2ncccn2)CC1		
4.95	4.83	8.2	4.67						O=C(/C(=C/c1ccc(C(F)(F)F)cc1)c1ccccc1)N1CCN(c2ncccn2)CC1		
4.92	4.96	9.4	5.03						O=C(/C(=C/c1cccc(Cl)c1)c1ccc(F)cc1)N1CCN(c2ncccn2)CC1		
5.11	4.90	11.2	4.79						O=C(/C(=C/c1cccc(Cl)c1)c1ccccc1)N1CCN(c2ncccn2)CC1		
